Compounds with a hit are over-represented: about 3.9% of the library has one in this group of screens.
STAT1 inh = STAT1 signaling inhibitors, primary screen, cell-based, HTS, luciferase reporter; NIH 3T3 STAT1-luciferase reporter, IFN-gamma, luminescence; inhibition, % at 5.5 µM; 200,000 tested, 0.35% active;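 active = inhibition above a set limit, the mean inhibition across all tested compounds plus 3 SD, cut at about 34% in these data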
Pf gametocyte = late stage P. falciparum gametocyte viability inhibitors, primary screen, ATP luminescence, HTS | AID 743093, 2013 | inhibition, % at 10.9 µM | 150,000 tested, 0.065% active | P. falciparum stage V gametocytes, 24 h;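 active = inhibition above the mean plus 3 SD of compounds within the control limits, set per campaign, cut at about 38% in these data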
NF-kB neuron act = activators of NF-kB expression in neurons, primary screen, cell-based, HTS; human neuronal cells, NF-kB reporter expression; stronger effect = higher value; fold change at 12.5 µM; 190,000 tested, 1.6% active; AID 1239, 2008; in the data active = fold change above about 3.3
STAT3 activator = IL-6 driven STAT3 reporter potentiators, primary screen, U3A cells, luciferase, luminescence, MLSCN library; 190,000 tested, 0.91% active; IL-6 STAT3-luciferase reporter; 100% = signal with IL-6 EC80 alone; activation (% of control), % at 5.6 µM;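 active = activation above the screen-wide mean of compound activation plus 3 SD, cut at about 130% in these data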
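Material: human STAT1-deficient U3A cells with stable STAT3-luciferase reporter / Probe or stimulus: IL-6 stimulus at 33 ng/mL final / Schedule: 1 h compound pre-exposure, 6 h IL-6 stimulation, 37 °C / Technique: luminescence / Read-out basis: percent of IL-6-only median luminescence / Control set: IL-6-only high control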
APP 5'UTR act = activators of APP 5'UTR luciferase reporter, primary screen, SH-SY5Y cells; AID 1276, 2008; activation, % at 2 µM; 190,000 tested, 1% active; SH-SY5Y APP 5'UTR luciferase reporter, luminescence; zero percent = DMSO vehicle wells;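 active = activation above a set limit, based on mean plus 3 SD of controls, cut at about 140% in these data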
STAT1 activator = STAT1 signaling activators, primary screen, cell-based, HTS, luciferase reporter; NIH 3T3 STAT1-luciferase reporter, IFN-gamma, luminescence; 100% = IFN-gamma alone, no compound; activation (% of control), % at 5.5 µM; 200,000 tested, 2.6% active;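 active = activation above the screen-wide mean activation plus 3 SD, cut at about 130% in these data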
Large screens that a line does not name were inactive.

Cc1cc(N/N=C/c2ccc3c(c2)OCO3)nc2ccccc12	none (no result: STAT1 inh, NF-kB neuron act, STAT3 activator, APP 5'UTR act, STAT1 activator)
N/C(=N\OC(=O)c1cccs1)c1cccc(Br)c1	STAT1 activator 136
Cc1cc(C(=O)Cn2nc(C(=O)O)c3ccccc3c2=O)c(C)n1CC(F)(F)F	STAT1 activator 142
Cc1cccc(NC(=S)N(CCN(C)C)Cc2cccs2)c1	none
COc1ccc(CCNC(=O)CSc2nnc(-c3ccccc3)c3ccccc23)cc1OC	none
CCOC(=O)c1c(N)sc(C(=O)Nc2ccc3c(c2)OCO3)c1C	NF-kB neuron act 5.5 (no result: Pf gametocyte)
Cc1csc(NC(=O)c2ccc3c(=O)n4c(nc3c2)CCCCC4)n1	APP 5'UTR act 148
CCn1c(SCCN2CCCCC2)nc2c1c(=O)n(C)c(=O)n2C	none (no result: STAT1 inh, NF-kB neuron act, STAT3 activator, APP 5'UTR act, STAT1 activator)
Cc1ccc2nc(Nc3nc(CSc4nnc(C)s4)cc(=O)[nH]3)nc(C)c2c1	STAT1 activator 134.6
COc1ccc(OCCOC(=O)c2[nH]c(C)c(C(C)=O)c2C)cc1	NF-kB neuron act 5.8
CN1C(=O)C2(Oc3ccccc3C3CC(c4ccccc4)=NN32)c2ccccc21 (stereo not given)	APP 5'UTR act 137.1 (no result: Pf gametocyte)
CC(C)Cc1ccc(C(C)C(=O)Nc2ccccc2O)cc1 (stereo not given)	none (no result: STAT1 inh, NF-kB neuron act, STAT3 activator, APP 5'UTR act, STAT1 activator)
Nc1cccc(CCc2nc3cc4ccccc4cc3[nH]2)c1	NF-kB neuron act 4.21, STAT1 activator 131.3 (no result: Pf gametocyte)
CCOC(=O)c1cnc(Nc2nc3ccccc3o2)nc1CSc1ncccn1	none (no result: Pf gametocyte, NF-kB neuron act)
C/C(=N\Nc1nc2c(s1)CCCC2)c1ccccc1	STAT3 activator 184, STAT1 activator 149 (no result: Pf gametocyte)
Cc1ccccc1-c1noc(-c2ccccc2F)n1	NF-kB neuron act 6.8, STAT1 activator 138.8 (no result: Pf gametocyte)
Cc1cc(N2CC(C)OC(C)C2)nc2ccccc12 (stereo not given)	none
Cn1c2c(c(=O)n(C)c1=O)C(C(F)(F)F)(C(F)(F)F)N=C(c1ccc(Cl)cc1)N2	STAT1 inh 70.6 (no result: Pf gametocyte)
Cc1ccc2c(c1)sc(=NC(=O)c1cccs1)n2C	STAT1 inh 81, APP 5'UTR act 220
O=C(Nc1ccc([N+](=O)[O-])cc1)Nc1ccc2c(c1)OCCO2	NF-kB neuron act 4.5, STAT1 activator 134
Clc1ccc(-c2csc(N/N=C/c3cccnc3)n2)c(Cl)c1	none
c1nnc(NC2=NCCCCC2)s1	none (no result: Pf gametocyte)
OCC1CCCCN1C(=S)Nc1cccc(Cl)c1 (stereo not given)	STAT1 activator 130
Cc1cc(C)nc(NS(=O)(=O)c2ccc(NC(=O)c3cccs3)cc2)n1	none
CCc1ccc2[nH]c3nc(N/N=C/c4ccc(O)cc4O)nnc3c2c1	none (no result: STAT1 inh, NF-kB neuron act, STAT3 activator, APP 5'UTR act, STAT1 activator)
O=C(Cn1cncn1)N/N=C/c1cccc(Cl)c1	none (no result: STAT1 inh, NF-kB neuron act, STAT3 activator, APP 5'UTR act, STAT1 activator)
O=C(Cn1c(=O)oc2ccccc21)NCCc1ccccc1Cl	none
C=CCNC(=O)c1c(Cl)cnn1-c1ccc(C)cc1	STAT1 activator 139
Cc1cc(C(=O)N/N=C/c2cccc([N+](=O)[O-])c2)c(C)n1-c1ccccc1	STAT1 activator 131.6
O=C(Nc1ccccc1)c1ccc2c(c1)OCCO2	NF-kB neuron act 5.5, STAT1 activator 146 (no result: Pf gametocyte)
C=CCn1c(SC)nc2sc3c(c2c1=O)CCc1ccccc1-3	none (no result: Pf gametocyte)
O=C(Nc1ccccc1F)c1ccc(CSc2ncccn2)cc1	APP 5'UTR act 155, STAT1 activator 138
COc1ccc(C(=O)Nc2nc3c(s2)CCCC3)cc1S(=O)(=O)N1CCCc2ccccc21	none
O=C1N(Cc2cccc(Cl)c2)C[C@@H]2C[C@@H](c3ccc4nonc4c3)N3CCC[C@@]123	none
O=C(Nc1ccc(NC(=O)C2CCCCC2)nc1)c1cccs1	STAT1 activator 132
CCCCCn1cnc2sc(-c3ccccc3)cc2c1=O	NF-kB neuron act 4.8, STAT1 activator 149 (no result: Pf gametocyte)
CC(=O)Nc1sc(N/N=C\c2cccc(Cl)c2)nc1-c1cccs1	STAT3 activator 133.4 (no result: Pf gametocyte)
COc1ccc(-c2csc(NC(=S)NC(=O)c3ccco3)n2)cc1	none
S=c1cnc2ccccc2[nH]1	none (no result: Pf gametocyte)
COc1ccc(-c2nnc(SCc3ccccc3F)o2)cc1	NF-kB neuron act 7.66, APP 5'UTR act 156.9, STAT1 activator 142.1
COc1cc(Nc2ncnc(N)n2)cc(OC)c1	none (no result: STAT1 inh, NF-kB neuron act, STAT3 activator, APP 5'UTR act, STAT1 activator)
COc1ccccc1N1CCN(C(c2cccs2)C(C)NC(=O)c2ccncc2)CC1 (stereo not given)	none (no result: STAT1 inh, NF-kB neuron act, STAT3 activator, APP 5'UTR act, STAT1 activator)

Bioassay records: PubChem BioAssay, several laboratories
